Measured values: ChEMBL document CHEMBL4017514, “Discovery of Novel Macrocyclic Hedgehog Pathway Inhibitors Acting by Suppressing the Gli-Mediated Transcription” (J Med Chem, 2017)
Activity calls are given as the source filed them. The calls are words filed in the database; no cut-off is given here.

How the values were obtained:
[1] = Inhibition of hedgehog signaling pathway in mouse C3H10T1/2 cells assessed as inhibition of hedgehog-induced cell differentiation after 48 hrs by luminescence assay; type: cell-based; conditions: C3H 10T1/2, 48 h
[2] = Inhibition of hedgehog signaling pathway in mouse Light2 cells in Shh conditioned medium by Gli-luciferase reporter gene assay; type: cell-based; conditions: Mus musculus
How it was run: (§1)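 Light II cells (NIH-3T3 stably transfected with Gli-responsive firefly luciferase and Renilla expression vector) stimulated with ShhN conditioned medium. This medium was collected from ShhN-transfected HEK293 cells kept in 0.1% FBS. Firefly luciferase normalized to Renilla. IC50 given as mean ± SD (nM) from three separate experiments.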

[3] = organism: Mus musculus; test: Inhibition of hedgehog signaling pathway in mouse Light2 cells in Shh conditioned medium at 1 uM by Gli-luciferase reporter gene assay relative to control; type: cell-based
[4] = organism: Mus musculus; test: Inhibition of hedgehog signaling pathway in mouse Ptch+/- p53-/- medulloblastoma cells assessed as reduction in GLI1 mRNA expression at 5 uM by RT-qPCR analysis
How it was run: (§2)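 ptch+/−;p53−/− medulloblastoma cells kept in Neurobasal A/B-27 medium with EGF and bFGF, then treated. Gli1 and ptch1 mRNA measured by RT-qPCR. Data given as mean ± SD.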

[5] = organism: Mus musculus; test: Inhibition of hedgehog signaling pathway in mouse Ptch+/- p53-/- medulloblastoma cells assessed as reduction in ptch1 mRNA expression at 5 uM by RT-qPCR analysis; how it was run: as §2
[6] = Inhibition of hedgehog signaling pathway in mouse Shh Light2 cells harboring Gli2 plasmid assessed as reduction in Gli2-mediated transcriptional activity by luciferase reporter gene assay; type: cell-based
[7] = Inhibition of hedgehog signaling pathway in mouse Shh Light2 cells assessed as reduction in ShhN-induced GLI-mediated transcriptional activity by luciferase reporter gene assay; type: cell-based; how it was run: as §1
[8] = Inhibition of hedgehog signaling pathway in mouse Shh Light2 cells harboring Gli1 plasmid assessed as reduction in Gli1-mediated transcriptional activity by luciferase reporter gene assay; type: cell-based
[9] = Antitumor activity against mouse Ptch+/- p53-/- medulloblastoma cells implanted in athymic nude mouse assessed as tumor growth inhibition at 25 mg/kg, ip bid for 15 consecutive days; type: functional; conditions: Medulloblastoma cell, read-out: TGI
How it was run: (§3)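 Spontaneous ptch+/−;p53−/− intracranial medulloblastomas passaged subcutaneously in athymic nude mice, then 1 mm3 fragments implanted in the right flank. Dosing started at 100−150 mm3 tumor volume, n = 5. Drug given ip twice daily for 15 days as a suspension in 0.5% methylcellulose, 0.2% Tween-80. Caliper volume (length × width2/2) taken twice weekly. TGI calculated on the last day from growth versus vehicle.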

[10] = tested on: Mus musculus; test: Toxicity in athymic nude mouse implanted with mouse Ptch+/- p53-/- medulloblastoma cells assessed as body weight loss at 25 to 50 mg/kg, ip bid for 15 consecutive days; type: organism-based; conditions: in vivo
How it was run: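 Body weight of nude mice (n = 5) carrying medulloblastoma allografts was followed during 15 days of twice-daily ip dosing in 0.5% methylcellulose/0.2% Tween-80 suspension. Data given as mean ± SD.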

[11] = tested on: KB; test: Cytotoxicity against human KB cells; type: cell-based
[12] = Inhibition of hedgehog signaling pathway in mouse Light2 cells harboring wild type Smo after 36 hrs by Gli luciferase activity; type: cell-based
How it was run: (§4)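 Light II cells (NIH-3T3 stably carrying Gli-responsive firefly luciferase and Renilla vector) transfected with wild-type, D473H or W535L Smo plasmid. Exposed to compound for 36 h, then dual luciferase assay with firefly/Renilla normalization. IC50 derived and given as mean ± SD.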

[13] = Inhibition of hedgehog signaling pathway in mouse Light2 cells harboring Smo D473H mutant after 36 hrs by Gli luciferase activity; type: cell-based; how it was run: as §4
[14] = Inhibition of hedgehog signaling pathway in mouse Light2 cells harboring Smo W535L mutant after 36 hrs by Gli luciferase activity; type: cell-based; how it was run: as §4
[15] = Antitumor activity against mouse Ptch+/- p53-/- medulloblastoma cells implanted in athymic nude mouse assessed as tumor growth inhibition at 50 mg/kg, ip bid for 15 consecutive days; type: functional; conditions: Medulloblastoma cell, read-out: TGI; how it was run: as §3

Work on `C[C@H](CO)N1C[C@H](C)[C@H](CN(C)S(=O)(=O)c2ccc(Cl)cc2Cl)Oc2c(NC(=O)C3CC3)cccc2C1=O` yielded an EC50 [1] of 60 nM, an IC50 [2] of 383 nM and an inhibition [3] of 67%. For the same molecule, the inhibition [4] was “inactive” and the inhibition [5] was “inactive”.
`COc1ccc(CN2C[C@@H]3CN(S(=O)(=O)c4ccc(Cl)cc4)CC[C@@H]3Oc3c(NC(=O)C4CC4)cccc3C2=O)cc1` (racemic) gave an IC50 [6] of 24.9 nM, an IC50 [7] of 23 nM and an IC50 [8] of 29.9 nM. For the same molecule, the inhibition in vivo at 25 mg/kg [9] was 57.5%, the Activity [10] was “Non-Toxic” and the IC50 [2] was 23 nM. For the same molecule, the IC50 [11] was greater than 20000 nM, the IC50 [12] was 35.7 nM and the IC50 [13] was 37.5 nM. For the same molecule, the IC50 [14] was 39.8 nM and the inhibition in vivo at 50 mg/kg [15] was 73.4%.
